Screens from PubChem.
This excerpt belongs to a sample that is enriched for hits.
T cruzi inh: inhibitors of intracellular T. cruzi growth, primary screen, luminescence, NIH3T3 host cells. inhibition, % (test concentration not listed). AID 1885, 2009. 300,000 tested, 1.4% active. T. cruzi beta-gal in NIH3T3, 90 h;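 active = mean inhibition across valid replicates above about 55%, limit read from the data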;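 note: signal also drops with host cell toxicity which is not excluded here; higher percent means less beta-gal luminescence so fewer parasites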
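Test system: β-gal T. cruzi (Tulahuen C4) inside NIH/3T3 cells / Quantity: 5,000 cells/well / Measured by: luminescence from GalScreen with 0.05% NP40, read after 60 min / Medium: DMEM plus 2% FBS / Measure: parasite load inhibition, % / Reagent: Tulahuen C4 trypomastigotes, 5000/well / Schedule: co-culture of at least 90 h after 3 h attachment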
HSF1 inh: HSF1 inhibitors in luciferase reporter cells, primary screen, cell-based, NIH3T3, luminescence. activity change, negative = inhibition, % at 7.5 µM (by protocol). NIH3T3-HGL HSE-luciferase, MG132-induced, luminescence 8 h; stronger effect = lower value. 300,000 tested, 0.77% active;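 active = more than half of replicate wells show activity change below -50%, luminescence cut by over half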;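 note: luciferase reports HSF-1 transcriptional activity via heat shock element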
L major viab: Leishmania major promastigote growth inhibition, primary screen. 200,000 tested, 9% active. Leishmania major promastigotes, resazurin fluorescence viability. inhibition, % at 10 µM; in the data active = inhibition above about 50%;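 note: promastigotes grown with compound for 44 hours at 28 °C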
Hsp70 act: Hsp70 transcriptional activators, primary screen, cell-based, HeLa, Hsp70 promoter luciferase, luminescence, 10 µM; HeLa Hsp70 promoter luciferase reporter; scaled: vehicle 0, proteasome-inhibitor control 100%; activation, % at 10 µM; AID 1203, 2008; 200,000 tested, 0.04% active;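 active = activation above the mean across all tested compounds plus 3 SD, cutoff set per campaign, cut at about 5.5% in these data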
HSF1 activator: HSF-1 activators, primary screen, NIH3T3-HGL cells, MG132 stress, luminescence, single point | NIH3T3-HGL HSF-1 luciferase reporter, 8 h; 100% = twice DMSO control signal | activation, % at 9 µM | 300,000 tested, 1.7% active | AID 504408, 2011;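 active = mean replicate activation of at least 50% with a set share of replicates each reaching 50%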
A number is an active result.

`Cc1ccc(N(CC(=O)NCc2ccc3c(c2)OCO3)S(=O)(=O)c2c(C)noc2C)cc1` gave T cruzi inh inactive, HSF1 inh inactive, L major viab 58.6, Hsp70 act inactive and HSF1 activator inactive.
`CCCCOc1ccc(/C=N/NC(=O)c2csc(C)c2C)cc1` gave T cruzi inh inactive, HSF1 inh inactive, L major viab inactive, Hsp70 act inactive and HSF1 activator inactive.
For CSc1ccccc1-c1nnc(-c2ccc(Cl)c(Cl)c2)o1 the results were T cruzi inh inactive, HSF1 inh inactive, L major viab inactive, Hsp70 act inactive and HSF1 activator inactive.
Screening COc1ccccc1C(=O)N/C(=C\c1cn(S(=O)(=O)N(C)C)c2ccccc12)C(=O)NCCN1CCOCC1 returned T cruzi inh inactive, HSF1 inh -80 and HSF1 activator inactive.
For Cc1[nH]c(C)c(S(=O)(=O)N2CCN(c3ccc(Cl)cc3)CC2)c1C(=O)N1CCCC1 the results were T cruzi inh inactive, HSF1 inh inactive and HSF1 activator inactive.
O=C1C2C3CCC(C3NCc3ccccc3)C2C(=O)N1Cc1ccccc1 (centres undefined) was read as T cruzi inh inactive, HSF1 inh inactive, L major viab 60, Hsp70 act inactive and HSF1 activator inactive.
CC(Sc1nnc(-c2cccs2)n1-c1ccccc1)C(=O)NCc1ccc2c(c1)OCO2 (centres undefined) was read as T cruzi inh inactive, HSF1 inh inactive, L major viab 91, Hsp70 act inactive and HSF1 activator inactive.
Screening CCOc1ccc(C(=O)C(CCC(CN(C)C)C(=O)c2ccc(OCC)cc2)CN(C)C)cc1 (centres undefined) returned T cruzi inh inactive, HSF1 inh inactive, L major viab 100, Hsp70 act inactive and HSF1 activator inactive.
O=C1CSC(c2ccccc2)N1Cc1ccccc1 (centres undefined) was read as T cruzi inh inactive, HSF1 inh inactive and HSF1 activator inactive.
CN(Cc1ccncn1)C(=O)C1CCC(=O)N(Cc2cccc(C(F)(F)F)c2)C1 (centres undefined) was read as T cruzi inh inactive, HSF1 inh inactive and HSF1 activator inactive.
Cc1cccc(/C=N\NC(=O)c2ccccc2-n2cccc2)c1 was read as T cruzi inh inactive, HSF1 inh inactive, L major viab inactive, Hsp70 act inactive and HSF1 activator inactive.
For CCOC(=O)c1c(C)nc2sc3c(=O)[nH]cnc3c2c1-c1ccc(OC)cc1 the results were T cruzi inh inactive, HSF1 inh inactive, L major viab inactive, Hsp70 act inactive and HSF1 activator inactive.
Screening Cc1cc(OCC(=O)Nc2sc3c(c2C#N)CC(C)(C)NC3(C)C)c(C(C)C)cc1Cl returned T cruzi inh inactive, HSF1 inh -54.7 and HSF1 activator inactive.
Screening N=c1c2c(-c3ccccc3)c(-c3ccccc3)n(Cc3ccco3)c2ncn1Cc1ccco1 returned T cruzi inh 56.8, HSF1 inh inactive, L major viab 100.2, Hsp70 act inactive and HSF1 activator inactive.
For N#C/C(=C\c1ccc([N+](=O)[O-])cc1)c1ccccn1 the results were T cruzi inh inactive, HSF1 inh inactive, L major viab inactive, Hsp70 act inactive and HSF1 activator 73.
CCn1cc(CN2CCC(C(=O)Nc3cccc(-c4cccc(OC)c4)c3)CC2)c(C)n1 was read as T cruzi inh inactive, HSF1 inh inactive and HSF1 activator inactive.
`C/C(=N\OCC(=O)Nc1c(C)cc(C)cc1C)c1ccc2c(c1)OCCO2` gave T cruzi inh inactive, HSF1 inh inactive, L major viab inactive, Hsp70 act inactive and HSF1 activator inactive.
For c1ccc2[nH]c(NCc3ccc4c(c3)OCO4)nc2c1 the results were T cruzi inh inactive, HSF1 inh inactive, L major viab inactive, Hsp70 act inactive and HSF1 activator 54.9.
`O=C(NC1CCCc2ccccc21)N[C@@H](Cc1ccccc1)C(=O)O` (some centres undefined) gave T cruzi inh inactive, HSF1 inh inactive and HSF1 activator inactive.
COCC(=O)Nc1ccc(N2CCN(c3ccccc3)CC2)c(F)c1 was read as T cruzi inh inactive, HSF1 inh inactive and HSF1 activator inactive.
`Cn1cc(Br)c(-c2cccc(NC(=O)CCC(=O)O)c2)n1` gave T cruzi inh inactive, HSF1 inh inactive and HSF1 activator inactive.
Screening Cc1ccc(S(=O)(=O)N2CCN(c3ccc(C(=O)N4CCOCC4)cc3[N+](=O)[O-])CC2)cc1 returned T cruzi inh inactive, HSF1 inh inactive, L major viab 61.2, Hsp70 act inactive and HSF1 activator inactive.
Screening Cc1nn(S(=O)(=O)c2cccc([N+](=O)[O-])c2)c(C)c1S(=O)(=O)N1CCOCC1 returned T cruzi inh inactive, HSF1 inh inactive and HSF1 activator inactive.
C=CCn1c(SCc2cccc3ccccc23)nnc1-c1cccnc1 was read as T cruzi inh inactive, HSF1 inh inactive, L major viab 50.4, Hsp70 act inactive and HSF1 activator inactive.
For Cc1ccc(-n2c3c(cc(C(=O)NCc4ccco4)c2=O)C(=O)CC(C)(C)C3)cc1 the results were T cruzi inh inactive, HSF1 inh inactive, L major viab 51, Hsp70 act inactive and HSF1 activator inactive.
For CC1CCCC(n2c(=S)[nH]c3ccccc3c2=O)C1C (centres undefined) the results were T cruzi inh inactive, HSF1 inh inactive, L major viab inactive, Hsp70 act inactive and HSF1 activator inactive.
For COc1cccc(C(=O)Nc2ccc(NC(=O)C3CC=CCC3C(=O)O)cc2)c1 (centres undefined) the results were T cruzi inh inactive, HSF1 inh -52 and HSF1 activator inactive.
Brc1ccc(-c2csc(N3CCOCC3)n2)cc1 was read as T cruzi inh inactive, HSF1 inh inactive, L major viab inactive, Hsp70 act inactive and HSF1 activator inactive.
COc1cc2c3c(c1)C1(C(=O)N3C(C)(C)C=C2C)C(C#N)=C(N)Oc2cc(C)oc(=O)c21 (centres undefined) was read as T cruzi inh inactive, HSF1 inh inactive, L major viab inactive, Hsp70 act inactive and HSF1 activator inactive.
`COC(=O)c1cc2ccsc2n1Cc1nc(-c2ccc(Cl)cc2)oc1C` gave T cruzi inh inactive, HSF1 inh -79, L major viab 99, Hsp70 act inactive and HSF1 activator inactive.
Screening COc1cc(SC)ccc1C(=O)Nc1ccc2c(c1)CCC2 returned T cruzi inh inactive, HSF1 inh inactive and HSF1 activator 92.5.
For CC(NC(=O)c1ccncc1)c1ccc(Br)cc1 (centres undefined) the results were T cruzi inh inactive, HSF1 inh inactive and HSF1 activator inactive.
For O=C(C[n+]1ccc(/C=N/O)cc1)N1CCCCC1 the results were T cruzi inh inactive, HSF1 inh inactive and HSF1 activator inactive.
C=CCn1c(SCC(=O)NC2CCCC2)nc2scc(-c3ccco3)c2c1=O was read as T cruzi inh inactive, HSF1 inh inactive, L major viab inactive, Hsp70 act inactive and HSF1 activator 61.
